Laboratory results from ChEMBL document CHEMBL1130749, “Inhibitors of the chymotrypsin-like activity of proteasome based on di- and tri-peptidyl alpha-keto aldehydes (glyoxals)” (Bioorg Med Chem Lett, 1998).
Peptide text beside a SMILES is read from it. * marks the point of attachment. Cbz = O=C(OCc1ccccc1)*

The molecules below were run against Proteasome (assay: Inhibitory constant for the inactivation of the chymotrypsin like activity of proteasome from human red blood corpuscles was determined).
Type: subcellular
How it was run: (§1)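 Proteasome isolated from human erythrocytes by a previously described procedure. Its chymotrypsin-like activity was followed by hydrolysis of the fluorogenic substrate Suc-Leu-Leu-Val-Tyr-NHMec. Inhibition was treated as slow-binding, with a fast EI complex forming first and then isomerising to a tight EI*. Ki* was obtained from the final steady-state rates using a rearranged competitive-inhibition equation.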

Row | Structure (SMILES) | Ki [nM]
1 | CC(C)C[C@@H](C=O)NC(=O)[C@H](CC(C)C)NC(=O)[C@H](CC(C)C)NC(=O)OCc1ccccc1 [MG-132] (Cbz-Leu-Leu-Leu-aldehyde) | 4
2 | CC(C)C[C@H](NC(=O)OCc1ccccc1)C(=O)N[C@@H](Cc1ccccc1)C(=O)C=O | 1400
3 | C[C@H](NC(=O)OCc1ccccc1)C(=O)N[C@@H](Cc1ccccc1)C(=O)C=O | 9200
4 | CC(C)C[C@H](NC(=O)[C@H](C)NC(=O)OCc1ccccc1)C(=O)C=O | 3860
5 | CC(C)C[C@H](NC(=O)[C@@H](CC(C)C)NC(=O)OCc1ccccc1)C(=O)N[C@@H](Cc1ccc(O)cc1)C(=O)C=O | 3.1
6 | CC(C)C[C@H](NC(=O)[C@H](CC(C)C)NC(=O)[C@@H](CC(C)C)NC(=O)c1ccccc1)C(=O)C=O | 3.7
7 | CC(C)[C@H](NC(=O)OCc1ccccc1)C(=O)N[C@@H](Cc1ccccc1)C(=O)C=O | 2050

The molecules below were run on Proteasome (assay: Inhibitory constant for the inactivation of the chymotrypsin like activity of proteasome from human red blood corpuscles was determined; NI means no inhibition).
Type: subcellular
How it was run: as §1

Row | Structure (SMILES) | Ki
8 | CC(=O)N[C@@H](C(=O)N[C@@H](CC(C)C)C(=O)N[C@@H](CCCCN)C(=O)C=O)C(C)C | Not Active
9 | CC(=O)N[C@@H](CCCN=C(N)N)C(=O)N[C@@H](CCCN=C(N)N)C(=O)C=O | Not Active
10 | O=CC(=O)[C@H](Cc1ccccc1)NC(=O)[C@@H]1CCCN1C(=O)OCc1ccccc1 | Not Active
